Screening data (PubChem)
FN deposit inh: fibronectin deposition inhibition. inhibition, % at 12.6 µM. actives 0.086% (n = 350,000). AH1F fibroblasts, Alexa488-fibronectin deposition fluorescence, overnight;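 active means mean inhibition across replicates of 30% or more, regardless of how many single replicates reach that level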;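 further: positive control wells lacked labelled fibronectin entirely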
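Material: AH1F fibroblast monolayer depositing Alexa488-labelled fibronectin into matrix | Input: 10000 AH1F cells/well | Medium: DMEM plus 2% serum, read in PBS | Reagent: Alexa488-fibronectin, 24 nM final in well | Compound dosing: One dose per compound, pinned | Schedule: 1 h adhesion, overnight exposure | Measured by: Fluorescence at 485 nm excitation, 525 nm emission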
DENV2 CPE rescue: protects cells from dengue virus 2 cytopathic effect | DENV2-infected cells, cytopathic effect rescue, plate reader | CPE inhibition, % at 9.99 µM | actives 1.7% (n = 350,000); in the data active means CPE inhibition above about 20%, passing the limit was not always enough; tested in BHK-21 cells;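 further: 0% = median of neutral control wells and 100% = median of positive control wells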
SIRT5 inh: inhibitors of human sirtuin-5 desuccinylase | Q9NXA8 | Purified SirT5, succinyl-peptide AMC, trypsin-coupled fluorescence | inhibition, % at 15 µM | actives 1.1% (n = 330,000) | AID 652115; in the data active means inhibition above about 15%
Target sequence (Q9NXA8 whole entry, looked up): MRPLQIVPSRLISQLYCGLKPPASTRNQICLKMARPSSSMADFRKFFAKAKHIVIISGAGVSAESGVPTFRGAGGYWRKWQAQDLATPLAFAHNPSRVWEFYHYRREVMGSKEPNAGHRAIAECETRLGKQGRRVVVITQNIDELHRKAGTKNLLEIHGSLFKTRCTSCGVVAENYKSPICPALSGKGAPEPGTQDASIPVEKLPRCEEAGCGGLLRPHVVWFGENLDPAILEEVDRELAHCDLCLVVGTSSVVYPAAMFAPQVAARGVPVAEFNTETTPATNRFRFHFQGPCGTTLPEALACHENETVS
FGF22 binding: FGF22 (human) thermal shift binding; recombinant FGF22 thermal shift, SYPRO orange fluorescence; percent of sucrose octasulfate shift, DMSO zero; activity (Tm shift, normalised), % at 9.99 µM; actives 1.5% (n = 340,000); AID 651658;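 active means mean Tm shift, scaled 0 neutral to 100 positive control, at about 1.3% or above, every replicate too, limit read from the data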
Target sequence (Q9HCT0 whole entry, looked up): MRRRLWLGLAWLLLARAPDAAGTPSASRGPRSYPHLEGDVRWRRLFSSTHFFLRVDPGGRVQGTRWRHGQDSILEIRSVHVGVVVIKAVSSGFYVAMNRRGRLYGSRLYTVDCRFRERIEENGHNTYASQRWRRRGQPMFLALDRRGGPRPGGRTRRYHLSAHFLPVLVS
ARNT-TACC3 inh: disruptors of human ARNT/TACC3 interaction; AlphaScreen His-ARNT PAS-B/GST-TACC3 binding, luminescence; TACC3 fragment carries E629A point mutation; inhibition, % at 9.99 µM; actives 0.66% (n = 390,000); AID 623870;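 active means mean inhibition of replicates at least 50% and at least half of replicates each reaching 50%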;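 further: 0% = complete ARNT plus TACC3 wells and 100% = ARNT alone without TACC3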
XiGFP reactiv: activators of X-chromosome reactivation in mouse fibroblasts; AID 743238; activation, % at 7.58 µM; XiGFP mouse fibroblasts, % GFP-positive cells imaging, 3 d; cells co-treated with 5-aza-dC sensitizer; scaled so ellipticine positive control = 100%; actives 0.055% (n = 360,000);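 active means mean normalized replicate activation at least 10% and every replicate at or above 10%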;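 further: 0% = median of on-plate neutral control wells and 100% = ellipticine 6 µM median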
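Assay system: SV40-immortalized XiGFP fibroblast cells, line 68-5-11; buffer or medium: DMEM plus 5-aza-dC sensitizer; compound: one concentration, pinned; timing: compounds 3 days, fix/stain 15 min at room temperature; benchmarks: positive control ellipticine, 6 µM final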
* hit, by the source's call; ? = inconclusive; . = no result shown; ! = a repeat was not active. Compounds with a hit are over-represented: about 3.8% of the library has one in this group of screens.

SMILES	FN deposit inh	DENV2 CPE rescue	SIRT5 inh	FGF22 binding	ARNT-TACC3 inh	XiGFP reactiv
CCN(CC)S(=O)(=O)c1ccc(C)c(NC(=O)/C=C/c2cccs2)c1	-1.3	15.3	1.0	-0.1	-0.1	0.2
O=C(c1cc(-c2cccs2)on1)N1CCCc2ccccc21	1.6	85.2*	-0.8	-0.4	-1.0	0.2
CCC(=O)Nc1ccc2c(c1)C(=O)N(C)[C@@H]1CC[C@H](CC(=O)NCc3ccc(OC)cc3)O[C@H]1CO2	7.6	8.1	1.3	0.0	0.0	0.0
C/C(=N\NC(=O)c1ccc(Br)cc1)c1cccc(NC(=O)c2cccnc2)c1	.	4.9	20.4*	0.0	-2.4	0.4
CC(C)CC1NC(=O)N(CCCCN2C(=O)c3ccccc3C2=O)C1=O (centres undefined)	0.1	.	-1.9	43.5*	-0.9	0.0
COc1ccc(C(O)(CCC(C)C)C(CN2CCOCC2)c2ccccc2)cc1 (centres undefined)	-1.5	-3.8	-2.9	-0.1	-0.2	-0.1
CCOC(=O)/C(C#N)=C/c1cc2ccccc2nc1N1CCCCC1	-0.6	2.2	111.9*	0.0	26.4	0.1
CO[C@H]1CN(C)C(=O)c2ccc(NS(C)(=O)=O)cc2OC[C@H](C)NC[C@@H]1C	-22.7	.	.	.	.	-0.1
O=C(C1CC1)N1CC(=O)N2[C@@H](CO)[C@@H](c3ccc(C#CCc4ccccc4)cc3)[C@@H]2C1	-16.2	?	4.6	.	.	0.0
CCN(C(=O)CSc1nnnn1C)C1CCCCC1	-0.2	?	7.0	-0.1	-9.0	0.1
OCc1ccc(O)c2ncccc12	.	.	.	.	70.7*	.
C=CCNC(=O)CNS(=O)(=O)c1ccc(F)cc1	.	-3.3	17.8*	0.1	-2.9	.
C[C@@H]1CN([C@@H](C)CO)C(=O)Cc2cc(NC(=O)Nc3ccccc3)ccc2O[C@@H]1CN(C)C(=O)Nc1ccc(F)cc1	.	39.9*	-3.2	-0.5	-6.3	-1.1
CCN(CC(=O)Nc1c(F)cccc1F)C(=O)C1CCN(S(=O)(=O)c2ccc(F)cc2)CC1	.	28.4*	-3.3	-0.3	-4.5	0.0
C[C@@H]1CCCCO[C@H](CN(C)S(=O)(=O)c2cccs2)[C@H](C)CN([C@@H](C)CO)C(=O)c2cc(NC(=O)Nc3ccccc3)ccc2O1	2.1	-5.3	4.6	-0.1	2.8	0.2
C[C@H](CO)N1C[C@H](C)[C@H](CN(C)Cc2cccc(C(=O)O)c2)Oc2cc(C3=CCCC3)ccc2S1(=O)=O	.	44.1*	.	-0.2	-1.8	0.5
COc1ccccc1C(=O)NNC(=S)NC(=O)c1cc(OC)c(OC)c(OC)c1	7.1	.	8.8	-0.3	-0.7	0.8
COc1ccc(S(=O)(=O)/N=C2/NC(=O)/C(=C/c3ccco3)S2)cc1	6.3	.	16.1*	1.4*	10.1	0.0
O=C([C@H]1[C@H](CO)[C@H]2Cn3c(cccc3=O)[C@@H]1N2C(=O)CC1CC1)N1CCc2ccccc2C1	.	-1.3	1.9	.	.	0.2
COc1ccc(NC(=O)Nc2ccc3c(c2)C(=O)N([C@H](C)CO)C[C@H](C)[C@H](CN(C)Cc2ccc(-c4ccccc4)cc2)O3)cc1	.	?	12.6	-0.2	10.1	0.0
COc1ccccc1S(=O)(=O)N1CC[C@H]2[C@H](CO)Nc3ccc(-c4ccccc4F)cc3[C@H]21	25.2	20.9*	2.0	-0.1	-10.0	-0.1
CCN1C(=NCCCCO)N[C@@H](c2cccc(C(F)(F)F)c2)C(C(=O)OC)=C1C	-3.4	32.6*	.	0.2	-10.5	0.0
O=C1N(Cc2ccccc2)Cc2ccccc2[C@@H]2OC(c3ccc(OCCCO)cc3)=N[C@]12Cc1ccccc1	.	26.5*	-2.4	-0.3	.	.
O=C(CSc1ncnc2ccccc12)Nc1cccc(S(=O)(=O)N2CCCC2)c1	-5.1	-2.8	0.5	43.1*	-0.7	0.0
C[C@@H]1CCCCO[C@@H](CN(C)C(=O)Cc2ccccc2)[C@@H](C)CN([C@H](C)CO)C(=O)c2cc(NC(=O)c3ccccc3)ccc2O1	-6.5	10.9	1.7	-0.1	-12.2	0.1
SMILES	FN deposit inh	DENV2 CPE rescue	SIRT5 inh	FGF22 binding	ARNT-TACC3 inh	XiGFP reactiv
C[C@@H]1CN([C@@H](C)CO)C(=O)Cc2cc(NC(=O)Nc3ccccc3)ccc2O[C@H]1CN(C)C(=O)NC1CCCCC1	-2.4	-10.9	2.1	0.0	-28.3	-1.3
C[C@@H]1CN([C@H](C)CO)C(=O)c2cc(NC(=O)Nc3ccc(F)cc3)ccc2O[C@@H](C)CCCCO[C@@H]1CN(C)C(=O)c1ccccc1	.	4.4	4.2	1.4*	-8.2	0.0
Brc1ccc(-c2nn3c(-c4ccccn4)nnc3s2)o1	-8.9	.	.	.	68.2*	.
COc1cccc(S(=O)(=O)N2C[C@H](O)COC[C@H]3O[C@@H](CC(=O)Nc4ccccc4)CC[C@@H]32)c1	2.5	-3.6	-4.4	0.0	-0.6	0.0
CCC(=O)Nc1ccc2c(c1)OC[C@H](C)N(C(=O)C1CC1)C[C@@H](C)[C@H](OC)CN(C)C2=O	2.0	-5.5	2.6	0.2	5.4	-0.2
COc1cc(/C=C(\C#N)C(=O)c2ccc(O)c(O)c2)cc(I)c1O	-2.2	-0.4	20.4*	0.1	51.1*	0.0
CCCC#Cc1ccc2c(c1)O[C@@H](CN(C)C(=O)c1ccccc1F)[C@H](C)CN([C@@H](C)CO)S2(=O)=O	-13.4	-15.5	14.1	0.4	1.2	0.6
C[C@@H]1COCc2cnnn2CC[C@@H](Cc2ccccc2)C(=O)N1	6.6	.	.	.	.	0.1
CCC(C)(C)C1CCc2[nH]nc(C(=O)NCc3ccc(Cl)cc3)c2C1 (centres undefined)	-3.6	-12.6	.	0.1	-0.4	-0.3
O=C(NCC1CCCCC1)[C@H]1[C@H](CO)[C@H]2Cn3c(cccc3=O)[C@@H]1N2CCc1ccccc1	.	109.2*	18.2*	-0.2	2.5	0.0
COc1ccc(N(CC(=O)N2CCN(C)CC2)S(=O)(=O)c2cc(C)ccc2OC)cc1Cl	2.0	83.2*	-1.4	0.0	2.1	0.3
Cc1noc(C)c1S(=O)(=O)Nc1ccc2c(c1)CC(=O)N([C@@H](C)CO)C[C@H](C)[C@H](CN(C)C(=O)NC(C)C)O2	0.3	18.3	0.5	-0.1	0.0	-0.9
O=C(NC(=S)NNC(=O)c1ccccc1O)c1cccnc1	13.8	10.4	4.4	0.1	67.3*	-0.1
Nc1[nH]ncc1-c1ccc(F)cc1	3.2	1.0	-4.2	0.0	-5.4	0.1
COCC(=O)NC[C@@H]1[C@@H](c2ccc(-c3ccccc3)cc2)[C@H](CO)N1C(C)=O	.	40.6*	0.6	-0.1	-9.2	0.0
